The results in this text go back to ChEMBL document CHEMBL1133631, “Synthesis of potent agonists of the D-myo-inositol 1,4, 5-trisphosphate receptor based on clustered disaccharide polyphosphate analogues of adenophostin A” (J Med Chem, 2000).

pEC50, pKd: −log10 of the molar value.

The pKd is the Kd on a negative log10 scale, so that one unit is a factor of ten. A low value points to a large Kd. The term Hill slope denotes a measure of the steepness of the concentration-response curve. For orientation: pEC50 means the negative decadic logarithm of the EC50, by convention in mol/L. High values mean a low EC50, low ones a high EC50.

The nature of assay [1]: Binding affinity was measured by equilibrium competing with [3H]IP3 (Inositol 1,4,5-trisphosphate receptor). The gist of the method: (§1)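 Membranes from livers of male Wistar rats were Percoll-purified. A 0.1 mg protein sample in 50 mM Tris, 1 mM EGTA, pH 8.3 was incubated 5 min at 4 °C with [³H]IP₃ (45 nCi, 40 Ci/mmol) and competing ligand. The incubation was stopped by centrifugation, and pellets were scintillation-counted. Parameters came from logistic fits. Nonspecific binding was 10–15%. Triplicate, means ± SEM.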

Assay [2] can be described thus: Hill coefficient for equilibrium binding was evaluated (Inositol 1,4,5-trisphosphate receptor). An outline of the steps:
as §1

Assay [3] is described as follows: Concentration response relationship was used to measure half-maximally effective agonist concentration. The assay is classed as functional. An outline of the steps: (§2)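 Saponin-permeabilized hepatocytes (10⁶ cells·mL⁻¹, 10 µg·mL⁻¹ saponin) loaded to steady state with ⁴⁵Ca²⁺ (20 µCi·mL⁻¹) for 5 min at 37 °C in cytosol-like medium (free Ca²⁺ 200 nM, 7.5 mM ATP, FCCP, PIPES pH 7.0). Cells diluted 5-fold into ATP-free medium with 1.25 µM thapsigargin; ligand added after 15 s, stores filtered 60 s later. Logistic fits gave maximal response, EC50 and Hill slope; means ± SEM.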

Assay [4] is described as follows: compound was tested and the Ratio of EC50 and Kd was found out. The assay is classed as functional.
Assay [5] in a line: Hill coefficient for [Ca2+] release was evaluated. The assay is classed as functional. The gist of the method:
as §2

Assay [6] relates to IP3 receptor (Rattus norvegicus). In words: [Ca2+] release with 10 uM was measured by non-specific binding method.
For assay [7] the test system is unchanged. In words: Maximal Ca+ release response was determined from permeabilized rat hepatocyte assay.
Assay [8] can be described thus: Ratio of EC50 and Kd. The assay is classed as functional.
Assay [9] relates to IP3 receptor (Rattus norvegicus). The assay is described as follows: Concentration response relationship was fitted to logistic equations using kaleidagraph software from which maximal response was measured.

`CO[C@@H]1O[C@H](CO)[C@@H](O[C@H]2O[C@@H](CO)[C@@H](OP(=O)(O)O)[C@H](OP(=O)(O)O)[C@@H]2O)[C@H]1OP(=O)(O)O` had a pKd in [1] of 8.36. The Hill slope in assay [2] is 0.99; in assay [5], 3.4. Besides, in assay [3], the pEC50 is 6.32. In assay [4], the Ratio worked out at 110. Further, the IP3-sensitive Ca2+ stores in assay [6] turned out to be 89%. Besides, the Max response in assay [7] was found to be 33%.
The molecule `CCCOC1O[C@H](CO)[C@H](O[C@@H]2OC(CO)[C@H](OP(=O)(O)O)C(OP(=O)(O)O)[C@@H]2O)[C@@H]1OP(=O)(O)O` (stereo partly specified) gave a pKd in assay [1] of 8.33. The values for the Hill slope in assay [2] and in assay [5] were 0.97 and 2.1, respectively. In addition, the pEC50 in assay [3] was 6.31. The Ratio in assay [4] turned out to be 104. In addition, the IP3-sensitive Ca2+ stores in assay [6] is 87%. The Max response in [7] amounted to 42%.
In turn, `O=P(O)(O)OC1[C@@H](OP(=O)(O)O)C(CO)O[C@@H](O[C@@H]2[C@H](OP(=O)(O)O)C(OCCCc3ccccc3)O[C@@H]2CO)[C@H]1O` (stereo partly specified) gave a pKd in assay [1] of 8.51. The figures for the Hill slope in [2] and in assay [5] were 1.16 and 3.9, respectively. Also, the negative logarithm of the EC50 (pEC50) in [3] was 6.42. Also, the Ratio in assay [4] was determined as 123. Further, in assay [6], the IP3-sensitive Ca2+ stores came out at 87%. Besides, in assay [7], the Max response turned out to be 34%.
For `O=P(O)(O)OC1[C@@H](OP(=O)(O)O)C(CO)O[C@@H](O[C@@H]2[C@H](OP(=O)(O)O)C(OCCCc3ccc(CCCOC4O[C@H](CO)[C@H](O[C@@H]5OC(CO)[C@H](OP(=O)(O)O)C(OP(=O)(O)O)[C@@H]5O)[C@@H]4OP(=O)(O)O)cc3)O[C@@H]2CO)[C@H]1O` (stereo partly specified), in assay [1], the pKd was 8.44. Also, the Hill slope in assay [2] is 0.95; in assay [5], 2.2. Further, the pEC50 in assay [3] was 6.67. Further, the Ratio in assay [8] was 60. In [6], this molecule displayed an IP3-sensitive Ca2+ stores of 92%. In [9], the Max response was found to be 31%.
In the case of `O=P(O)(O)OC1[C@@H](OP(=O)(O)O)C(O)C(O)[C@@H](OP(=O)(O)O)[C@H]1O` (stereo partly specified), the pKd in assay [1] is 8.77. Moreover, the results for the Hill slope in [2] and in [5] were 0.88 and 2.9, respectively. The pEC50 in [3] is 6.70. Also, the Ratio in assay [8] is 120. In addition, in assay [9], the Max response is 32%.
For `O=P(O)(O)OC1[C@@H](OP(=O)(O)O)C(CO)O[C@@H](O[C@@H]2[C@H](OP(=O)(O)O)C(OCCCc3cc(CCCOC4O[C@H](CO)[C@H](O[C@@H]5OC(CO)[C@H](OP(=O)(O)O)C(OP(=O)(O)O)[C@@H]5O)[C@@H]4OP(=O)(O)O)c(CCCOC4O[C@H](CO)[C@H](O[C@@H]5OC(CO)[C@H](OP(=O)(O)O)C(OP(=O)(O)O)[C@@H]5O)[C@@H]4OP(=O)(O)O)cc3CCCOC3O[C@H](CO)[C@H](O[C@@H]4OC(CO)[C@H](OP(=O)(O)O)C(OP(=O)(O)O)[C@@H]4O)[C@@H]3OP(=O)(O)O)O[C@@H]2CO)[C@H]1O` (stereo partly specified), in assay [1], the pKd is 8.37. Besides, the Hill slope in assay [2] is 1.04; in assay [5], 2.1. This molecule also showed a pEC50 in assay [3] of 6.79. Moreover, the Ratio in assay [8] is 37. For the same molecule, the IP3-sensitive Ca2+ stores in assay [6] worked out at 101%. The molecule further yielded a Max response in assay [9] of 42%.
